Read-outs that look alike come from different tables or passages of the source. Marks after values point to notes of the source that are not given here.
Assays:
CB2 [1] = target: T1, CB2 (Homo sapiens, UniProt P34972, Q63R); experiment: β-arrestin 1 translocation real-time BRET assay; type: cell-based; details: HEK 293 cells
CB2 [2] = target: T1, CB2; experiment: β-arrestin 2 translocation real-time BRET assay, wild-type CB2; type: cell-based; details: for Span, β-arrestin 2 translocation to CB2 / Span, β-arrestin 2 translocation, wild-type CB2: HEK 293 cells
CB2 D351A/D354A [3] = target: T2, CB2 D351A/D354A (Homo sapiens, UniProt P34972, D351A/D354A/Q63R); experiment: β-arrestin 2 translocation BRET assay, CB2 D351A/D354A mutant; type: cell-based; details: for Span, β-arrestin 2 translocation, CB2 D351A/D354A: HEK 293 cells
T2 sequence (P34972 whole entry Q63R/D351A/D354A): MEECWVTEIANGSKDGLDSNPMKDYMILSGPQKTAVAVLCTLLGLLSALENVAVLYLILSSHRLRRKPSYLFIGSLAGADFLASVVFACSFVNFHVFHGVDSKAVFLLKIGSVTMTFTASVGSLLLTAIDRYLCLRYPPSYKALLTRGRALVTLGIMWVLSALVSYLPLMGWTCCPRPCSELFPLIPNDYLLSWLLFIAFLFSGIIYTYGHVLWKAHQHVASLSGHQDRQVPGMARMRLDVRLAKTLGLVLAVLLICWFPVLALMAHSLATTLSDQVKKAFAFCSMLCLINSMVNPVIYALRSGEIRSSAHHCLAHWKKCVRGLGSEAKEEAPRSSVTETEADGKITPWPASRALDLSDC

CB2 D356A/D359A [4] = target: T3, CB2 D356A/D359A (Homo sapiens, UniProt P34972, D356A/D359A/Q63R); experiment: β-arrestin 2 translocation BRET assay, CB2 D356A/D359A mutant; type: cell-based; details: for Span, β-arrestin 2 translocation, CB2 D356A/D359A: HEK 293 cells
T3 sequence (P34972 whole entry Q63R/D356A/D359A): as the sequence (P34972 whole entry Q63R/D351A/D354A) above, with A351D, A354D, D356A, D359A counted along it

[5] = target: T4, CB2 D351A/D354A/D356A/D359A (Homo sapiens, UniProt P34972, D351A/D354A/D356A/D359A/Q63R); experiment: β-arrestin 2 translocation BRET assay, CB2 D351A/D354A/D356A/D359A mutant; type: cell-based; details: for Span, β-arrestin 2 translocation, CB2 D351A/D354A/D356A/D359A: HEK 293 cells
T4 sequence (P34972 whole entry Q63R/D351A/D354A/D356A/D359A): as the sequence (P34972 whole entry Q63R/D351A/D354A) above, with D356A, D359A counted along it

Wild-type CB2 = Wild-type CB2 (Homo sapiens, UniProt P34972, Q63R); experiment: G protein dissociation BRET assay, wild-type CB2; type: cell-based
Sequence of Wild-type CB2 (P34972 whole entry Q63R): as the sequence (P34972 whole entry Q63R/D351A/D354A) above, with A351D, A354D counted along it

CB2 D351A/D354A [6] = target: T2, CB2 D351A/D354A; experiment: G protein dissociation BRET assay, CB2 D351A/D354A; type: cell-based
CB2 D356A/D359A [7] = target: T3, CB2 D356A/D359A; experiment: G protein dissociation BRET assay, CB2 D356A/D359A; type: cell-based
[8] = target: T4, CB2 D351A/D354A/D356A/D359A; experiment: G protein dissociation BRET assay, CB2 D351A/D354A/D356A/D359A; type: cell-based; details: HEK 293 cells
endogenous GRK2/3 = type: cell-based, human; details: 30-μM compound 101, 30 min
In short: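 HEK 293 cells PEI-transfected with mem-Citrine-SH3, Rluc8-β-arrestin 2, HA-hCB2 and empty vector, then replated on PDL. Equilibrated ~30 min in phenol red-free DMEM with 1 mg/mL fatty acid-free BSA and 10 mM HEPES, then given 30 µM test compound or vehicle for 30 min.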

T1 sequence (P34972 whole entry Q63R): as the sequence (P34972 whole entry Q63R/D351A/D354A) above, with A351D, A354D counted along it

## CCCCCCC(C)(C)c1ccc([C@@H]2C[C@H](O)CC[C@H]2CCCO)c(O)c1 [CP55940]
CB2 [1]; coexpression of GRK1
  Span, β-arrestin 1 translocation to CB2: 86.32 (2.74) ^* ΔBRET.s
CB2 [1]; coexpression of GRK2
  Span, β-arrestin 1 translocation to CB2: 79.90 (3.34) ^* ΔBRET.s
CB2 [1]; coexpression of GRK3
  Span, β-arrestin 1 translocation to CB2: 79.51 (2.33) ^* ΔBRET.s
CB2 [1]; coexpression of GRK4
  Span, β-arrestin 1 translocation to CB2: 64.47 (1.90) ΔBRET.s
CB2 [1]; coexpression of GRK5
  Span, β-arrestin 1 translocation to CB2: 70.53 (2.52) ΔBRET.s
CB2 [1]; coexpression of GRK6
  Span, β-arrestin 1 translocation to CB2: 66.73 (3.12) ΔBRET.s
CB2 [1]; mock (no GRK)
  Span, β-arrestin 1 translocation to CB2: 63.07 (4.10) ΔBRET.s
CB2 [2]; coexpression of GRK1, Table 2
  Span, β-arrestin 2 translocation to CB2: 183.2 (11.32) ΔBRET.s
CB2 [2]; coexpression of GRK2, Table 2
  Span, β-arrestin 2 translocation to CB2: 164.3 (16.29) ^* ΔBRET.s
CB2 [2]; coexpression of GRK2, Table 3 (mutant experiments)
  Span, β-arrestin 2 translocation, wild-type CB2: 174.54 (11.90) ^* ΔBRET.s
CB2 [2]; coexpression of GRK3, Table 2
  Span, β-arrestin 2 translocation to CB2: 155.0 (9.91) ^* ΔBRET.s
CB2 [2]; coexpression of GRK3, Table 3 (mutant experiments)
  Span, β-arrestin 2 translocation, wild-type CB2: 210.00 (2.53) ^* ΔBRET.s
CB2 [2]; coexpression of GRK4, Table 2
  Span, β-arrestin 2 translocation to CB2: 176.9 (8.00) ΔBRET.s
CB2 [2]; coexpression of GRK5, Table 2
  Span, β-arrestin 2 translocation to CB2: 156.0 (6.71) ^* ΔBRET.s
CB2 [2]; coexpression of GRK6, Table 2
  Span, β-arrestin 2 translocation to CB2: 160.6 (8.71) ΔBRET.s
CB2 [2]; mock (no GRK), Table 2
  Span, β-arrestin 2 translocation to CB2: 190.2 (12.38) ΔBRET.s
CB2 [2]; mock, Table 3 (mutant experiments)
  Span, β-arrestin 2 translocation, wild-type CB2: 222.91 (6.17) ΔBRET.s
CB2 [2]; coexpression of GRK2, GRK3 and GRK5 versus mock
  lowering of efficacy of β-arrestin 2 translocation by GRK coexpression: 10–20%
CB2 D351A/D354A [3]; coexpression of GRK2
  Span, β-arrestin 2 translocation, CB2 D351A/D354A: 147.34 (2.60) ^* ΔBRET.s
CB2 D351A/D354A [3]; coexpression of GRK3
  Span, β-arrestin 2 translocation, CB2 D351A/D354A: 147.06 (10.88) ΔBRET.s
CB2 D351A/D354A [3]; mock
  Span, β-arrestin 2 translocation, CB2 D351A/D354A: 132.61 (6.99)^◊ ΔBRET.s
  reduction in efficacy of β-arrestin 2 translocation versus wild-type CB2: 41%
CB2 D356A/D359A [4]; coexpression of GRK2
  Span, β-arrestin 2 translocation, CB2 D356A/D359A: 161.84 (5.06) ΔBRET.s
CB2 D356A/D359A [4]; coexpression of GRK3
  Span, β-arrestin 2 translocation, CB2 D356A/D359A: 188.04 (8.90) ΔBRET.s
CB2 D356A/D359A [4]; mock
  Span, β-arrestin 2 translocation, CB2 D356A/D359A: 170.18 (6.70)^◊ ΔBRET.s
  reduction in efficacy of β-arrestin 2 translocation versus wild-type CB2: 24%
[5]; coexpression of GRK2
  Span, β-arrestin 2 translocation, CB2 D351A/D354A/D356A/D359A: 194.18 (13.37) ^* ΔBRET.s
  increase of β-arrestin 2 translocation response versus mock: 36%
[5]; coexpression of GRK3
  Span, β-arrestin 2 translocation, CB2 D351A/D354A/D356A/D359A: 180.16 (13.23) ^* ΔBRET.s
  increase of β-arrestin 2 translocation response versus mock: 26%
[5]; mock
  Span, β-arrestin 2 translocation, CB2 D351A/D354A/D356A/D359A: 142.57 (8.39)^◊ ΔBRET.s
  reduction of β-arrestin 2 translocation response versus wild-type CB2: 36%
Wild-type CB2; 1-μM CP55940
  attenuation of G protein dissociation by addition of β-arrestin 2: over 50%
Wild-type CB2; HEK 293 cells, + GRK3
  G protein dissociation at 1 μM CP55940: −226.64 (5.63) ΔBRET.s
Wild-type CB2; HEK 293 cells, + β-arrestin 2
  G protein dissociation at 1 μM CP55940: −97.47 (3.67) ΔBRET.s
  G protein dissociation at 1 μM CP55940, % mock: 45.28 (2.15) % mock
Wild-type CB2; HEK 293 cells, + β-arrestin 2 + GRK3
  G protein dissociation at 1 μM CP55940: −91.65 (4.04) ΔBRET.s
Wild-type CB2; HEK 293 cells, mock
  Span, G protein dissociation: −216.50 (8.58) ΔBRET.s
CB2 D351A/D354A [6]; 1-μM CP55940
  attenuation of G protein dissociation by addition of β-arrestin 2: over 50%
CB2 D351A/D354A [6]; HEK 293 cells, + β-arrestin 2
  G protein dissociation at 1 μM CP55940: −97.62 (4.27) ΔBRET.s
  G protein dissociation at 1 μM CP55940, % mock: 47.86 (1.69) % mock
CB2 D351A/D354A [6]; HEK 293 cells, mock
  Span, G protein dissociation: −204.02 (5.54) ΔBRET.s
CB2 D356A/D359A [7]; 1-μM CP55940
  attenuation of G protein dissociation by addition of β-arrestin 2: over 50%
CB2 D356A/D359A [7]; HEK 293 cells, + β-arrestin 2
  G protein dissociation at 1 μM CP55940: −91.91 (4.94) ΔBRET.s
  G protein dissociation at 1 μM CP55940, % mock: 49.37 (2.63) % mock
CB2 D356A/D359A [7]; HEK 293 cells, mock
  Span, G protein dissociation: −186.32 (4.70) ^* ΔBRET.s
[8]; + GRK3
  G protein dissociation at 1 μM CP55940: −267.49 (4.62)^ⱡ ΔBRET.s
[8]; + β-arrestin 2
  G protein dissociation at 1 μM CP55940: −165.31 (10.19)^◊ ΔBRET.s
  G protein dissociation at 1 μM CP55940, % mock: 67.29 (4.02)^◊ % mock
[8]; + β-arrestin 2 + GRK3
  G protein dissociation at 1 μM CP55940: −155.77 (3.82)^◊ ΔBRET.s
[8]; mock
  Span, G protein dissociation: −246.10 (6.75) ^* ΔBRET.s

## Cn1c(CNc2cccc(C(=O)NCc3ccccc3C(F)(F)F)c2)nnc1-c1ccncc1 [compound 101]
Endogenous GRK2/3; stimulation with 1-μM AMB-FUBINACA
  reduction of β-arrestin 2 translocation to CB2: approximately 15%
Endogenous GRK2/3; stimulation with 10-μM CP55940
  reduction of β-arrestin 2 translocation to CB2: approximately 15%
Endogenous GRK2/3; stimulation with […] 2-AG
  reduction of β-arrestin 2 translocation to CB2: approximately 15%

— article PMC12591375 (British journal of pharmacology, 2022)
